How the values were obtained:
[1] = biological target: Aurora kinase A (Homo sapiens, UniProt O14965); test: Inhibition of AURKA (unknown origin) in presence of ATP by enzymatic assay
[2] = biological target: Mitogen-activated protein kinase kinase kinase 9 (Homo sapiens) (UniProt P80192); test: Inhibition of MLK1 (unknown origin) assessed as remaining activity at 1 uM by Kinome scan method relative to control
[3] = tested on: Tyrosine-protein kinase ABL1 (Homo sapiens), P00519 [E255K]; test: Inhibition of phosphorylated ABL1 E255K mutant (unknown origin) assessed as remaining activity at 1 uM by Kinome scan method relative to control
[4] = biological target: Inhibitor of nuclear factor kappa-B kinase subunit epsilon (Homo sapiens) (UniProt Q14164); test: Inhibition of IKK-epsilon (unknown origin) assessed as remaining activity at 1 uM by Kinome scan method relative to control
[5] = biological target: Fibroblast growth factor receptor 4 (Homo sapiens) (UniProt P22455); test: Inhibition of FGFR4 (unknown origin) assessed as remaining activity at 1 uM by Kinome scan method relative to control
[6] = biological target: Serine/threonine-protein kinase/endoribonuclease IRE1 (Homo sapiens) (UniProt O75460); test: Inhibition of ERN1 (unknown origin) assessed as remaining activity at 1 uM by Kinome scan method relative to control
[7] = biological target: Phosphatidylinositol 4-phosphate 5-kinase type-1 gamma (Homo sapiens, UniProt O60331); test: Inhibition of PIP5K1C (unknown origin) assessed as remaining activity at 1 uM by Kinome scan method relative to control
[8] = biological target: Serine/threonine-protein kinase RIO3 (Homo sapiens) (UniProt O14730); test: Inhibition of RIOK3 (unknown origin) assessed as remaining activity at 1 uM by Kinome scan method relative to control
[9] = tested on: Phosphatidylinositol 4,5-bisphosphate 3-kinase catalytic subunit alpha isoform (Homo sapiens), P42336 [E545K]; test: Inhibition of PIK3CA E545K mutant (unknown origin) assessed as remaining activity at 1 uM by Kinome scan method relative to control
[10] = biological target: Serine/threonine-protein kinase 38-like (Homo sapiens) (UniProt Q9Y2H1); test: Inhibition of NDR2 (unknown origin) assessed as remaining activity at 1 uM by Kinome scan method relative to control
[11] = biological target: Serine/threonine-protein kinase ULK2 (Homo sapiens, UniProt Q8IYT8); test: Binding affinity to ULK2 (unknown origin) assessed as dissociation constant
[12] = biological target: Platelet-derived growth factor receptor alpha (Homo sapiens) (UniProt P16234); test: Inhibition of PDGFRalpha (unknown origin) assessed as remaining activity at 1 uM by Kinome scan method relative to control
How it was run: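 KINOMEscan active-site competition binding assay at 1 μM against 468 kinases. Ctrl% = (test − positive control)/(negative control DMSO − positive control) × 100; lower values mean tighter binding.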

[13] = biological target: Calcium/calmodulin-dependent protein kinase kinase 2 (Homo sapiens) (UniProt Q96RR4); test: Inhibition of CAMKK2 (unknown origin) assessed as remaining activity at 1 uM by Kinome scan method relative to control
How it was run: (§1)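 Active-site-dependent competition-binding profiling (KINOMEscan) at 1 μM against a 468-kinase panel; compound supplied from a 10 mM DMSO stock. Read-out is ctrl% = (test signal − positive control signal)/(negative control signal − positive control signal) × 100. DMSO is the negative control (100%) and a control compound the positive control (0%). Lower ctrl% means tighter binding.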

[14] = biological target: Non-receptor tyrosine-protein kinase TYK2 (Homo sapiens, UniProt P29597); test: Inhibition of TYK2 JH2 domain (unknown origin) assessed as remaining activity at 1 uM by Kinome scan method relative to control
[15] = biological target: Testis-specific serine/threonine-protein kinase 3 (Homo sapiens) (UniProt Q96PN8); test: Inhibition of TSSK3 (unknown origin) assessed as remaining activity at 1 uM by Kinome scan method relative to control
[16] = biological target: Activin receptor type-2B (Homo sapiens) (UniProt Q13705); test: Inhibition of ACVR2B (unknown origin) assessed as remaining activity at 1 uM by Kinome scan method relative to control
How it was run: (§2)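 Active-site-dependent competition-binding (KINOMEscan) panel of 468 kinases, test compound at 1 μM (from a 10 mM DMSO stock). Read-out is ctrl% = (test signal − positive control signal)/(negative control signal − positive control signal) × 100. DMSO is the negative control (100%) and a control compound is the positive control (0%). Lower ctrl% means tighter binding.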

[17] = biological target: Tyrosine-protein kinase ABL1 (Homo sapiens) (UniProt P00519); test: Inhibition of ABL1 (unknown origin) assessed as remaining activity at 1 uM by Kinome scan method relative to control; how it was run: as §2
[18] = biological target: Cyclin-dependent kinase 9 (Homo sapiens) (UniProt P50750); test: Inhibition of CDK9 (unknown origin) assessed as remaining activity at 1 uM by Kinome scan method relative to control; how it was run: as §1
[19] = tested on: Proto-oncogene tyrosine-protein kinase receptor Ret (Homo sapiens), P07949 [V804M]; test: Inhibition of RET V804M (unknown origin) assessed as remaining activity at 1 uM by Kinome scan method relative to control
[20] = biological target: Ribosomal protein S6 kinase alpha-5 (Homo sapiens) (UniProt O75582); test: Inhibition of N-terminal kinase domain RPS6KA5 (unknown origin) assessed as remaining activity at 1 uM by Kinome scan method relative to control
[21] = biological target: Aurora kinase C (Homo sapiens) (UniProt Q9UQB9); test: Inhibition of AURKC (unknown origin) assessed as remaining activity at 1 uM by Kinome scan method relative to control
How it was run: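 KINOMEscan active-site-dependent competition-binding panel of 468 kinases, compound at 1 μM from a DMSO stock. Result reported as ctrl% = (test signal − positive control signal)/(negative control signal − positive control signal) × 100. The negative control is DMSO (100%) and the positive control is a control compound (0%). Lower ctrl% means tighter binding.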

[22] = biological target: Phosphorylase b kinase gamma catalytic chain, skeletal muscle/heart isoform (Homo sapiens) (UniProt Q16816); test: Inhibition of PHKG1 (unknown origin) assessed as remaining activity at 1 uM by Kinome scan method relative to control
[23] = biological target: Cyclin-dependent kinase 13 (Homo sapiens) (UniProt Q14004); test: Inhibition of CDC2L5 (unknown origin) assessed as remaining activity at 1 uM by Kinome scan method relative to control; how it was run: as §1
[24] = tested on: Phosphatidylinositol 4,5-bisphosphate 3-kinase catalytic subunit alpha isoform (Homo sapiens), P42336 [Q546K]; test: Inhibition of PIK3CA Q546K mutant (unknown origin) assessed as remaining activity at 1 uM by Kinome scan method relative to control
[25] = biological target: Serine/threonine-protein kinase PAK 3 (Homo sapiens) (UniProt O75914); test: Inhibition of PAK3 (unknown origin) assessed as remaining activity at 1 uM by Kinome scan method relative to control
[26] = biological target: Fibroblast growth factor receptor 1 (Homo sapiens) (UniProt P11362); test: Inhibition of FGFR1 (unknown origin) assessed as remaining activity at 1 uM by Kinome scan method relative to control
[27] = biological target: Serine/threonine-protein kinase ULK3 (Homo sapiens) (UniProt Q6PHR2); test: Inhibition of ULK3 (unknown origin) assessed as remaining activity at 1 uM by Kinome scan method relative to control

Activin receptor type-2B (Homo sapiens), sequence (Q13705 whole entry): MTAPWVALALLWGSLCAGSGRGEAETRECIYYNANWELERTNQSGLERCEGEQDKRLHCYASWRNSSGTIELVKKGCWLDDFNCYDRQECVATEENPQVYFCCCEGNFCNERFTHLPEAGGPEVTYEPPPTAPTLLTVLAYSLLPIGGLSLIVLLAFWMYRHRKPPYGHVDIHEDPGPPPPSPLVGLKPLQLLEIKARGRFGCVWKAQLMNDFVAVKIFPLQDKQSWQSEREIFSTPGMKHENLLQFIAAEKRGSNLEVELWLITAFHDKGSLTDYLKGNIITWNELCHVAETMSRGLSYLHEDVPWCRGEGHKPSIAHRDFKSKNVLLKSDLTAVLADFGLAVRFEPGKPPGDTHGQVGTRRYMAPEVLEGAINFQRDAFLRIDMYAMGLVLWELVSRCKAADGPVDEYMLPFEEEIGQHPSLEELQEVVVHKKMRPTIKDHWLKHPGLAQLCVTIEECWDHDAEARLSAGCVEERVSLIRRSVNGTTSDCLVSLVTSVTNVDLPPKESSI
Serine/threonine-protein kinase/endoribonuclease IRE1 (Homo sapiens), sequence (O75460 19-977 limits assumed): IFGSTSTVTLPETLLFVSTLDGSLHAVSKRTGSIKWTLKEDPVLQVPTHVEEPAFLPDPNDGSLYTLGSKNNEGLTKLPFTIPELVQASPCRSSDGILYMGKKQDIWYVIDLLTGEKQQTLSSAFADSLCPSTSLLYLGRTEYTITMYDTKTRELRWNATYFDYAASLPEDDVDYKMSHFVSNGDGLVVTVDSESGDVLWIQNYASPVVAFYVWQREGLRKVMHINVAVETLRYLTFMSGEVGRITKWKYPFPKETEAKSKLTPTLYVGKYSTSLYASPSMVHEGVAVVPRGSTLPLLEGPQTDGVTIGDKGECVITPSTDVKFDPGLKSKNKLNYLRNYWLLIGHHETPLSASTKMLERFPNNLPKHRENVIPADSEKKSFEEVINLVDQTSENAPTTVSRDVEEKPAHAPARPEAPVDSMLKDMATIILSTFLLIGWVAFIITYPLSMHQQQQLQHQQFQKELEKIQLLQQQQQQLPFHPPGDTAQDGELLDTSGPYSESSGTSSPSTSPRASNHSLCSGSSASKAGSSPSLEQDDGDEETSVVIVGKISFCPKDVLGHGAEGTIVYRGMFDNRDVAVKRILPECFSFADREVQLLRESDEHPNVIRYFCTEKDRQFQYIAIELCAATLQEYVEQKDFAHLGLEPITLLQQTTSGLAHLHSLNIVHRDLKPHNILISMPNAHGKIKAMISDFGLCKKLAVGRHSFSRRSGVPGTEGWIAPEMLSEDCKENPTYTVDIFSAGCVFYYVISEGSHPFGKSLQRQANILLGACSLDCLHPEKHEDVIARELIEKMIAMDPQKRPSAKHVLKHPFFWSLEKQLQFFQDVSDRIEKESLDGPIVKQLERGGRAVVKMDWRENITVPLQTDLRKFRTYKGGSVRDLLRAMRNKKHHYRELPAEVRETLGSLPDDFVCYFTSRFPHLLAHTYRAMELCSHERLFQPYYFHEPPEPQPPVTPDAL
Cyclin-dependent kinase 9 (Homo sapiens), sequence (P50750 whole entry): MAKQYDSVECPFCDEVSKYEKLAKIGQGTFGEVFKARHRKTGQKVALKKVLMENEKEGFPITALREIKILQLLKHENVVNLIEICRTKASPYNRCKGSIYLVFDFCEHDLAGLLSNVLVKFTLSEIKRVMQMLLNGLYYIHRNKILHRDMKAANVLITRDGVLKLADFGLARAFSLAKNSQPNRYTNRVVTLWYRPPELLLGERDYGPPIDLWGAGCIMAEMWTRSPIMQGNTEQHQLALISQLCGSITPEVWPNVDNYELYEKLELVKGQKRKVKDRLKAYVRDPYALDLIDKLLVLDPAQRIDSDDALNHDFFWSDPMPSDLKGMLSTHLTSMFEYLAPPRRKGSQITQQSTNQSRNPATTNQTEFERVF
Phosphatidylinositol 4,5-bisphosphate 3-kinase catalytic subunit alpha isoform (Homo sapiens), P42336 [E545K], sequence (P42336 whole entry E545K, canonical isoform): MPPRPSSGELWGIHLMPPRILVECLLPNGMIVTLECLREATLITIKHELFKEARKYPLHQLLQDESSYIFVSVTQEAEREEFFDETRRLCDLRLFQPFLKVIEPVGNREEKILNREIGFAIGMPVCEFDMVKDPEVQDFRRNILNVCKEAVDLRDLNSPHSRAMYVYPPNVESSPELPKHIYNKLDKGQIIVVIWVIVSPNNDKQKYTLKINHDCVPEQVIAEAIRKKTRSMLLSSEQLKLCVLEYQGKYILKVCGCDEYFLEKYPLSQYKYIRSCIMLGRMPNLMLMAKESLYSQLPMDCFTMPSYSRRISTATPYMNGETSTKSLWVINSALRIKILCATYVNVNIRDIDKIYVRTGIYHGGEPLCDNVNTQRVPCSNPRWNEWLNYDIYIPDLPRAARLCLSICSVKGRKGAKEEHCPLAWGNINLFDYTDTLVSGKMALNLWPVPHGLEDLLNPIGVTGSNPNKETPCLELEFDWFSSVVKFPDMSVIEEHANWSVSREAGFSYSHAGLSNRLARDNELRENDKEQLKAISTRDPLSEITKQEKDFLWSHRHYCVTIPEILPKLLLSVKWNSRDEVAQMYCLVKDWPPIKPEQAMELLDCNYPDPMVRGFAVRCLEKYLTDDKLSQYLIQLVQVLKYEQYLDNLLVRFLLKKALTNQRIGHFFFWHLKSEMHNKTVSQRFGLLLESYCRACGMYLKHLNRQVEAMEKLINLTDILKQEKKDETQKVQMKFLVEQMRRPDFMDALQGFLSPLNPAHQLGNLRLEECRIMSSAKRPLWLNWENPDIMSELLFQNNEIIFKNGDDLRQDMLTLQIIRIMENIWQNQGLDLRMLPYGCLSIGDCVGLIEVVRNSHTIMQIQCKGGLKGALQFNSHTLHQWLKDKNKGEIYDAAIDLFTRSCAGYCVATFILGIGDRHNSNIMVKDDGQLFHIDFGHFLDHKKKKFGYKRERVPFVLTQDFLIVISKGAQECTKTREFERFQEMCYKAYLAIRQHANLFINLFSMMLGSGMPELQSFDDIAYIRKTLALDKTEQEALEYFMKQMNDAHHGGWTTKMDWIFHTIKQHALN
Testis-specific serine/threonine-protein kinase 3 (Homo sapiens), sequence (Q96PN8 whole entry): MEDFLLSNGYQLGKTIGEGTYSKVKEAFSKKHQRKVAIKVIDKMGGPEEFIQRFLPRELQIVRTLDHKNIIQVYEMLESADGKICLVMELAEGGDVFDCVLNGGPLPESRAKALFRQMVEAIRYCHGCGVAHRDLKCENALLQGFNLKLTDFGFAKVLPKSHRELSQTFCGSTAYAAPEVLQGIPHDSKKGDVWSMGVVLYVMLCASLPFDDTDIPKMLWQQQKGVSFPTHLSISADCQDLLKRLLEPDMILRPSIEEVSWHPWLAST
Platelet-derived growth factor receptor alpha (Homo sapiens), sequence (P16234 whole entry): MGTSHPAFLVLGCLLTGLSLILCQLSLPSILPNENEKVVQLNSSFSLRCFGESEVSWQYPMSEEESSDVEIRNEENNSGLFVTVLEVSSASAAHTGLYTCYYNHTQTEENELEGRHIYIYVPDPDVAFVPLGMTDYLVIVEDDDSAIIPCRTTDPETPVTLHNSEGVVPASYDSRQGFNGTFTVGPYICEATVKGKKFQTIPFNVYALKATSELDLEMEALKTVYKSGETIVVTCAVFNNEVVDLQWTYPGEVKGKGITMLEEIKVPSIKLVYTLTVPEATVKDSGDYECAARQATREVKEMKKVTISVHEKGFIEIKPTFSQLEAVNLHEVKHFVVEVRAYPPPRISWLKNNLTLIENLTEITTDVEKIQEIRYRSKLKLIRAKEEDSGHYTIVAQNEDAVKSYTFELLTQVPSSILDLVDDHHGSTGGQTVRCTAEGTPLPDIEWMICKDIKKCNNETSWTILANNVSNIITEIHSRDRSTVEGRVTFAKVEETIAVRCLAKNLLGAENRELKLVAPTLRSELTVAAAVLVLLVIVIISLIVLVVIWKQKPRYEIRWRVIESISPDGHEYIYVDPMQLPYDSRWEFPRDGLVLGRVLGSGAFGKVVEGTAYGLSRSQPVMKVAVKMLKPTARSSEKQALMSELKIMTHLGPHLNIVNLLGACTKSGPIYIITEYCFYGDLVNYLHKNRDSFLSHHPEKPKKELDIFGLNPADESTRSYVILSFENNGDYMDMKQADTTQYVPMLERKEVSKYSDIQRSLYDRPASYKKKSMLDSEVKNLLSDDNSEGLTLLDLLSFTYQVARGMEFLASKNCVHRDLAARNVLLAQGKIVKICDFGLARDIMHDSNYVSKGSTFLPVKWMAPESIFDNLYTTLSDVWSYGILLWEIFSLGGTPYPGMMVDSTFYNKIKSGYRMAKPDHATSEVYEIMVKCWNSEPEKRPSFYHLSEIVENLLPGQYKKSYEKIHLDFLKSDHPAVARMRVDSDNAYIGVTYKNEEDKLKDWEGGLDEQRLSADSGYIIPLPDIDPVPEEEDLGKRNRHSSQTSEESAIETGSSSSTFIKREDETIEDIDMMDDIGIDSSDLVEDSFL
Calcium/calmodulin-dependent protein kinase kinase 2 (Homo sapiens), sequence (Q96RR4 2-588 limits assumed): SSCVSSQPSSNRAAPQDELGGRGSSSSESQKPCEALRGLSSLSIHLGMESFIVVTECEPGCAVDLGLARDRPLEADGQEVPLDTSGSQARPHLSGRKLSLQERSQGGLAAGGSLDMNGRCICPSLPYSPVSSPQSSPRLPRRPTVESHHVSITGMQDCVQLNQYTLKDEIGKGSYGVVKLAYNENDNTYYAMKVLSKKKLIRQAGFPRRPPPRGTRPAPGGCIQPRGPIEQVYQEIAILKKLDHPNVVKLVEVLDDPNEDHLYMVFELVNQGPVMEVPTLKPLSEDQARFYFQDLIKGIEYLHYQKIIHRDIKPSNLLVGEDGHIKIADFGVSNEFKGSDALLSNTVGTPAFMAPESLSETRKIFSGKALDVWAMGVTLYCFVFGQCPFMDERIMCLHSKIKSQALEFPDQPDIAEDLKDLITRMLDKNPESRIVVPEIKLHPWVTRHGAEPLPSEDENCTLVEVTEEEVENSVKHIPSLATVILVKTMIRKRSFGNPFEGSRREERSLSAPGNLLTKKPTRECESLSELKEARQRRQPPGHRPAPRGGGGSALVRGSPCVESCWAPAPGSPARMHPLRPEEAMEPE
Phosphatidylinositol 4,5-bisphosphate 3-kinase catalytic subunit alpha isoform (Homo sapiens), P42336 [Q546K], sequence (P42336 whole entry Q546K, canonical isoform): as the sequence (P42336 whole entry E545K, canonical isoform) above, with K545E, Q546K counted along it

`CN1C(=O)c2sccc2N(C)c2nc(Nc3ccc(S(N)(=O)=O)cc3)ncc21` gave an IC50 [1] of 19.4 nM, an Activity [2] of 100% and an Activity [3] of 11%. The Activity [4] was 86%, the Activity [5] was 100% and the Activity [6] was 65%. For the same molecule, the Activity [7] was 10%, the Activity [8] was 100% and the Activity [9] was 49%. The Activity [10] was 82%, the Kd [11] was 35 nM and the Activity [12] was 89%. It also gave an Activity [13] of 84%, an Activity [14] of 71% and an Activity [15] of 93%. It also gave an Activity [16] of 100%, an Activity [17] of 21% and an Activity [18] of 84%. For the same molecule, the Activity [19] was 92%, the Activity [20] was 97% and the Activity [21] was 95%. The Activity [22] was 100%, the Activity [23] was 90% and the Activity [24] was 50%. It also gave an Activity [25] of 100%, an Activity [26] of 88% and an Activity [27] of 84%.

— ChEMBL document CHEMBL5705905, “Pharmacological targeting of kinases MST1 and MST2 augments tissue repair and regeneration” (Sci Transl Med, 2016)
